This passage reports IC50 and inhibition results from ChEMBL document CHEMBL3352121, “Modulation of Activity Profiles for Largazole-Based HDAC Inhibitors through Alteration of Prodrug Properties” (ACS Med Chem Lett, 2014).

Molecules are shown by their SMILES.

In assay [1] the target is T1, Histone deacetylase 5 (Homo sapiens, UniProt Q9UQL6). Kind of assay: Inhibition of HDAC5 (unknown origin) incubated for 30 mins in presence of BSA and DTT by fluorescence assay. The method in brief: (§1)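 Purified HDAC isoforms were tested up to a maximum of 1 μM. IC50 values are averages of duplicate experiments. Disulfide compounds were pretreated with DTT to reduce the disulfide bond.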
T1 sequence (Q9UQL6 whole entry, canonical isoform): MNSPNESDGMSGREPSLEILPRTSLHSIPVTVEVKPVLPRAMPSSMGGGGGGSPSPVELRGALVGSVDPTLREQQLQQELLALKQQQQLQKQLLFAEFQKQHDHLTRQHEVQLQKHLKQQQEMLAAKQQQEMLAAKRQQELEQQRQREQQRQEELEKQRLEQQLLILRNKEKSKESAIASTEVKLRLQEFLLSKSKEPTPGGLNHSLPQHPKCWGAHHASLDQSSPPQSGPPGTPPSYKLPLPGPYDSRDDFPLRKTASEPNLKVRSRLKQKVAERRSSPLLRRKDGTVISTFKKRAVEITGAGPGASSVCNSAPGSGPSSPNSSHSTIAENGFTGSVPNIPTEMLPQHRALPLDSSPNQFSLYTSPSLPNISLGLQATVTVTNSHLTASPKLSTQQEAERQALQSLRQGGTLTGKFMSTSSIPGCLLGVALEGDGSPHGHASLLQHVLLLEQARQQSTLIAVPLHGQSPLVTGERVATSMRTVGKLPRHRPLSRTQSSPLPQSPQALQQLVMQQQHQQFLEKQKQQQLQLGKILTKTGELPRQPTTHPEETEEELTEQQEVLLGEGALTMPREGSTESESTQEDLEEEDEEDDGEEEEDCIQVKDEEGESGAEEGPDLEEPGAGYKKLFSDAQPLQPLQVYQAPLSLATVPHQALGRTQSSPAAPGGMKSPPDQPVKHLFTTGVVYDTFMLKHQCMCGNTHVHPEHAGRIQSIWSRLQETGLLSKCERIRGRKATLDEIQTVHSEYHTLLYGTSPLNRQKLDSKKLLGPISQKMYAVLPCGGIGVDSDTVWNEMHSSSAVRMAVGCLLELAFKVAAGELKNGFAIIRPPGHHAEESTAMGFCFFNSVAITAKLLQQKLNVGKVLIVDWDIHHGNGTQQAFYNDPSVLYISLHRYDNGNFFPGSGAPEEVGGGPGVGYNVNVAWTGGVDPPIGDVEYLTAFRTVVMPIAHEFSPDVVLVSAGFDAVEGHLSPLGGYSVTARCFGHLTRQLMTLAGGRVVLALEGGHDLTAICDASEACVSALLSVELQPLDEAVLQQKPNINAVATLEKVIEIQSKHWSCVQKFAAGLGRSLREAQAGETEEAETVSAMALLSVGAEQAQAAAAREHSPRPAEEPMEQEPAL

Assay [2] addresses T2, Histone deacetylase 7 (Homo sapiens, UniProt Q8WUI4).
T2 sequence (Q8WUI4 whole entry): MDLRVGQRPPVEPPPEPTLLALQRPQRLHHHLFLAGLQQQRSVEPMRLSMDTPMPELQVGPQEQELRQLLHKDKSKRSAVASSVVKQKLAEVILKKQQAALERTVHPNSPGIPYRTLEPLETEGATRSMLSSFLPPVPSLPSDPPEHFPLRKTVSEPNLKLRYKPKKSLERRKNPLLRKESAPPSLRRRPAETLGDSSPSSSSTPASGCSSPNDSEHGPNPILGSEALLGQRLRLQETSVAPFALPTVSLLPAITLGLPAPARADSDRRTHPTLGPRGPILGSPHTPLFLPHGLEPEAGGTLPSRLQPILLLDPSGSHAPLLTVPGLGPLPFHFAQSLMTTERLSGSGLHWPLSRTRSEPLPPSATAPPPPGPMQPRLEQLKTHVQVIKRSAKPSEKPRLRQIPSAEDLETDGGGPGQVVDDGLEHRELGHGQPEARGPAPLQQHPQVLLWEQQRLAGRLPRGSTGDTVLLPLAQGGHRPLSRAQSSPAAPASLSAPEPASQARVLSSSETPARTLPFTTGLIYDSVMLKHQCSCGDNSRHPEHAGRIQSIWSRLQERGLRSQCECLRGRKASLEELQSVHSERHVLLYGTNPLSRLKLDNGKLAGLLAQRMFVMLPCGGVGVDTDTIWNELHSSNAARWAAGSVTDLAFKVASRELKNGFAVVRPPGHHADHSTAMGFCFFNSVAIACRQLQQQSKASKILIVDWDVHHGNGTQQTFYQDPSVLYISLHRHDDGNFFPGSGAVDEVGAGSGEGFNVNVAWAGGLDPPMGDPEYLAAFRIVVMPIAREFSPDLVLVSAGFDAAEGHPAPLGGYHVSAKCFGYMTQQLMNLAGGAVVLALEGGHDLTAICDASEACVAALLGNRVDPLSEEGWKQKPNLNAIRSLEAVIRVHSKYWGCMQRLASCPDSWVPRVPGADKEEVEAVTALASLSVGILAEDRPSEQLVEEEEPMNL
Briefly: Inhibition of HDAC7 (unknown origin) incubated for 30 mins in presence of BSA and DTT by fluorescence assay. The method in brief: as §1

Assay [3] deals with T3, Histone deacetylase 7 (Homo sapiens) (UniProt Q8WUI4).
T3 sequence (whole entry): T2 sequence (Q8WUI4 whole entry)
Kind of assay: Inhibition of HDAC7 (unknown origin) at 1 uM incubated for 30 mins in presence of BSA and DTT by fluorescence assay. Put shortly:
as §1

The target in assay [4] is T4, Histone deacetylase 11 (Homo sapiens, UniProt Q96DB2).
T4 sequence (Q96DB2 whole entry): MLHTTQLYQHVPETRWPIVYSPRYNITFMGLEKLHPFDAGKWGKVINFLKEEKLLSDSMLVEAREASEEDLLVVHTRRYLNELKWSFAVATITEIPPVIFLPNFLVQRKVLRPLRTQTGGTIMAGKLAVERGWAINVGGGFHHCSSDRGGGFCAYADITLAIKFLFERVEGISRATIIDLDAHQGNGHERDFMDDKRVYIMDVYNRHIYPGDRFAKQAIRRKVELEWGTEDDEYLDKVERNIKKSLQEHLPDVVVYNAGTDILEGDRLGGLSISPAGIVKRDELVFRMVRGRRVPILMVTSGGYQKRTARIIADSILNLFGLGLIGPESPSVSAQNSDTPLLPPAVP
Briefly: Inhibition of HDAC11 (unknown origin) incubated for 3 hrs in presence of BSA and DTT by fluorescence assay. The method in brief:
as §1

For assay [5], the target named is Histone deacetylase (Homo sapiens) (UniProt Q13547+O15379+Q9UBN7+Q92769+Q9UQL6+Q8WUI4+Q9BY41+Q96DB2+P56524+Q9UKV0+Q969S8). Briefly: Inhibition of HDAC in human HCT116 cells assessed as increase in histone H3 (Lys9/14) hyperacetylation after 8 to 24 hrs by immunoblotting method. The assay is classed as cell-based. Particulars: HCT-116; call rule not given here. Put shortly: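 HCT116 cells were treated across a dose range. Cellular HDAC inhibition was read as histone H3 (Lys9/14) hyperacetylation by immunoblot at 8 and 24 h post-treatment.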
For orientation: Immunoblotting shows a protein as a band on a membrane.

For assay [6], the target named is Histone deacetylase 1 (Homo sapiens, UniProt Q13547). Kind of assay: Inhibition of HDAC1 (unknown origin) incubated for 30 mins in presence of BSA and DTT by fluorescence assay.
Histone deacetylase 1, sequence (Q13547 whole entry): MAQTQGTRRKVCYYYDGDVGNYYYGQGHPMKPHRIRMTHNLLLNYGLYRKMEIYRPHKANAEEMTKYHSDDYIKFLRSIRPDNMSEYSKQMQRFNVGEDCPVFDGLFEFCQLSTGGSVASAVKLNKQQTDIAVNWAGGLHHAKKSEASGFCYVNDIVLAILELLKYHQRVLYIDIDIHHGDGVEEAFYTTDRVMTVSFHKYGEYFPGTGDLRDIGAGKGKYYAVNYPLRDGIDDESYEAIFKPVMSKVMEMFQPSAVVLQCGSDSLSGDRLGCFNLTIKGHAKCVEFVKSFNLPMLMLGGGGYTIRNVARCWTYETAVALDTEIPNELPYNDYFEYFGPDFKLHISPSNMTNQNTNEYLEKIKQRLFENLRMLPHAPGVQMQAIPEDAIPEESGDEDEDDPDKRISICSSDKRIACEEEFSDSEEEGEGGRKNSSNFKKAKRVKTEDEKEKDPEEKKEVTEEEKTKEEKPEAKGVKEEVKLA
Assay [7] deals with T1, Histone deacetylase 5. Kind of assay: Inhibition of HDAC5 (unknown origin) at 1 uM incubated for 30 mins in presence of BSA and DTT by fluorescence assay. Put shortly:
as §1

One may read the IC50 as the point on the concentration scale where inhibition reaches its midpoint. The inhibition is the change of the read-out against control, counted positive when it falls. With `CC(C)[C@@H]1NC(=O)[C@]2(C)CSC(=N2)c2csc(n2)CNC(=O)C[C@@H](/C=C/CCSSCC/C=C/[C@@H]2CC(=O)NCc3nc(cs3)C3=N[C@@](C)(CS3)C(=O)N[C@@H](C(C)C)C(=O)O2)OC1=O`, the IC50 entry in assay [1] was “Not Active”; in assay [2], “Not Active”; in assay [4], 0.1 nM; in assay [6], 0.3 nM. For the same molecule, the inhibition in assay [3] is < 20%; in assay [5], “Dose-dependent effect”; in assay [7] it was < 20%.

With `CC(C)[C@@H]1NC(=O)[C@]2(C)CSC(=N2)c2csc(n2)CNC(=O)C[C@@H](/C=C/CCSSC[C@H](NC(=O)OC(C)(C)C)C(=O)OC(C)(C)C)OC1=O`, the IC50 result in assay [1] is “Not Active”; in assay [2], “Not Active”; in assay [4] it was 0.2 nM; in assay [6] it was 0.4 nM. The figures for the inhibition in assay [3], in assay [5] and in assay [7] were < 20%, “Dose-dependent effect” and < 20%, respectively.
